In all, about 330,000 compounds went through this assay and about 55 (0.02%) were called active. Only a selection was taken, and actives are over-represented in it overall. A number with no mark means an inactive call.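 Rule for the calls: active = highest replicate inhibition of at least 40%; inactive = the rest.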

In this experiment the target is Golgi-associated PDZ and coiled-coil motif-containing protein (Homo sapiens) (UniProt Q9HD26). Kind of experiment: disruption of CAL PDZ-reporter peptide interaction – biochemical, fluorescence polarization, Cer-tagged CAL PDZ, HTS, primary screen (AID 504414).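 Note: plate controls were DMSO neutral control wells for no effect and unlabeled competitor peptide control wells for full effect.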 To be noted: purified CAL PDZ, TMR-peptide fluorescence polarization, 1 h; at 20 µM; hits give high values. An outline of the steps: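 System: purified tagged CAL PDZ domain construct (CerCALP). Schedule: 1 h incubation at room temperature before polarization reading. Medium: 25 mM sodium phosphate pH 7.4, 150 mM NaCl, TCEP, IgG, Thesit. Read-out: percent inhibition from loss of millipolarization. Measured by: FP readout, S and P plane fluorescence. Probe or stimulus: fluorescent TMR peptide probe.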
A general note: In fluorescence polarisation assays a small probe gives low polarisation when free and higher when bound to something large.
On to `Cc1c[n+]([O-])ccc1[N+](=O)[O-]`, for which the inhibition – broadly, the relative decrease from the control value, in per cent – was 0.378%.

As for `CC1CCCN(S(=O)(=O)c2ccc(-c3ccc(=O)[nH]n3)o2)C1` (stereo unspecified), the inhibition was -2.4%.

For `Cc1cc(-n2cnc(-c3cn(C)nc3C)n2)no1`, the inhibition was -0.598%.

Regarding `CCc1c(Nc2ccccc2Cl)nc(N)[nH]c1=O`, the inhibition is 0.824%.

As to `CCOCCCNC(=O)C(NC(=O)CNC(=O)c1ccccc1)c1ccc(OC)cc1` (stereo unspecified), the inhibition is -0.316%.

Turning to `COc1ccccc1C(=O)Nc1ccc(OCC(=O)N2CCCCC2)cc1`, the inhibition was -1.71%.

Regarding `Cc1ccc(C(=O)NNC(=O)OC(C)(C)C)c(Cl)c1`, the inhibition is -1.58%.

Take `Cc1ccnc(NC(=O)C2CCN(S(=O)(=O)c3c(C)c(C)cc(C)c3C)CC2)c1`: the inhibition is -2.34%.

With `Cc1ccccc1CNC(=O)CCC(=O)N1Cc2ccccc2Oc2ncccc21`, the inhibition is -3.11%.

For the compound `Cc1ccc2cc(C)c(N3CCC(C)CC3)nc2c1`, the inhibition was 1.11%.

For `CCOC(=O)C1Sc2[nH]c(=O)sc2C(c2ccc(Cl)cc2)C1C(=O)OCC` (stereo unspecified), the inhibition was 0.946%.

As to `O=C(O)C1C2C=CC(O2)C1C(=O)Nc1ccccn1` (stereo unspecified), the inhibition is 0.325%.

As to `COc1ccccc1N(CC(=O)Nc1c(C)n(C)n(-c2ccccc2)c1=O)S(=O)(=O)c1ccccc1`, the inhibition was 0.495%.

On to `NC1=NC(=O)C(Cc2cccc(Cl)c2Cl)S1` (stereo unspecified), for which the inhibition is 1.03%.

`CCc1cccc(NC(=S)N(CCN(C)C)C2CCN(C(C)C)CC2)c1`: the inhibition was -0.435%.

For `CCn1nc(C(=O)Nc2ccc(N3CCOCC3)cc2)c2ccccc2c1=O`, the inhibition was -1.35%.

As to `CCOc1ccccc1-n1c(SCC(=O)N2CCCC2)nnc1-c1ccoc1C`, the inhibition is -1.83%.

Turning to `Cc1cc(-c2csc(N)n2)c(C)n1-c1ccccc1`, the inhibition was -2.46%.

For `COc1ccc2c(c1)c(=Cc1ccc(N(C)C)cc1)c1cc(-c3ccccc3)[n+](C)n12`, the inhibition was 32%.

In the case of `Cc1cccc(-n2nc3c(c2NC(=O)c2cc4ccccc4o2)CS(=O)(=O)C3)c1`, the inhibition was -2.7%.

For the compound `Clc1cc(-c2ccc(/C=N/n3cnnc3)o2)ccc1Br`, the inhibition was -4.91%.

In the case of `COc1cc(NC(=O)c2ccc3c(c2)OCO3)ccc1NC(=O)c1cccs1`, the inhibition is -2.17%.

`CCCn1c(N)c(N(CCOC)C(=O)C2CCCC2)c(=O)[nH]c1=O`: the inhibition is -0.787%.

With `CC(=O)c1c(O)cc2n(c1=O)-c1ccc(Cl)cc1C2(C)C`, the inhibition was -2.37%.

With `COc1ccccc1C(=O)NCCC(=O)NC1=NCCS1`, the inhibition was 0.112%.

Take `CC1CCCN(C(=O)Cn2c(=O)oc3ccccc32)C1` (stereo unspecified): the inhibition is 0.481%.

Turning to `Cc1ccc(S(=O)(=O)N(CC(O)CN2C(=O)NC(C)(C)C2=O)c2cccc([N+](=O)[O-])c2)cc1` (stereo unspecified), the inhibition was -1.82%.

As to `CC(=O)CCS(=O)(=O)c1ccc(C)c(C)c1`, the inhibition was 0.503%.

On to `Cc1cc(C)n(CC(C)NCc2c(C(=O)N3CCOCC3)nc3c(C)cccn23)n1` (stereo unspecified), for which the inhibition was 0.659%.

With `COc1ccc(Cl)cc1S(=O)(=O)N1CCC(O)(c2ccc(Cl)cc2)CC1`, the inhibition was 0.846%.

Consider `CC(=O)Nc1ccc(-c2cn3cccnc3n2)cc1`, for which the inhibition is -1.06%.

With `CC(C)=CCCC1(C)C=Cc2c(ccc3c2[nH]c2cc(O)c(C)cc23)O1` (stereo unspecified), the inhibition was 0.0711%.

For `CCn1c(SCCC(C)C)nnc1-c1c[nH]c2ccccc12`, the inhibition is 0.439%.

For `Cc1ccc(S(=O)(=O)N2CCN(C)CC2)cc1C(=O)NC1CCCCC1`, the inhibition is -0.886%.

Regarding `FC(F)(F)c1cc(C(F)(F)F)c2ccc(N3CCN(c4ccccc4)CC3)nc2n1`, the inhibition was -0.0994%.

For `COc1ccccc1NC(=S)N1CCN(C(c2ccccc2)c2ccccc2)CC1`, the inhibition was 0.312%.

Consider `COc1ccc(/C=C/C(=O)NC(=S)N2CCCC(C(N)=O)C2)cc1` (stereo unspecified), for which the inhibition was -0.891%.

For `COc1cccc2c(C)c(C(=O)O)[nH]c12`, the inhibition was -0.62%.

Turning to `C=CCOc1c2ccc(C(=O)N(CC)c3ccc(OC)cc3)cc2nn1C`, the inhibition was -0.978%.

For the compound `COc1cc(NC(=O)c2cccs2)ccc1NC(=O)c1ccccc1Cl`, the inhibition is 52% (active).

On to `CC(C)(C)c1cc(=O)n2c(nc3ccccc32)[nH]1`, for which the inhibition is -2.22%.

With `Cc1ccc(C)c(C(=O)COC(=O)Cn2[nH]c(=O)c3ccccc3c2=O)c1`, the inhibition is -1.04%.

Turning to `Cc1cccc(NC(=O)c2ccc(OCC(=O)NCc3ccccc3)cc2)c1C`, the inhibition was 0.0994%.

Consider `CCCCc1nnc(NC(=O)CSc2nc(N)cc(=O)[nH]2)s1`, for which the inhibition was 0.237%.

In the case of `CC(C)(C)C(=O)Nc1ccc(-c2cn3cccnc3n2)cc1`, the inhibition was -1.11%.

On to `COc1ccccc1N(CC(=O)NC1CCCC1)C(=O)C1(C)CC(=O)N=C2C=CC(C)=CN21` (stereo unspecified), for which the inhibition was -1%.

`Cc1ccc(CNC(=O)C(=O)c2cn(CC(=O)N3CCOCC3)c3ccccc23)cc1`: the inhibition was -0.774%.

Take `CCOc1ccc(OCC(=O)OC(C)C(=O)NC2CCCCC2C)cc1` (stereo unspecified): the inhibition was -1.17%.

For the compound `O=C(O)CCC(=O)Nc1ccc(OCC2CCCO2)cc1` (stereo unspecified), the inhibition is -0.764%.

In the case of `COc1cc2c(cc1OC)C1C(=O)c3cc(OS(C)(=O)=O)c(OC)cc3C1N(C)C2=O` (stereo unspecified), the inhibition is -0.086%.

Regarding `COc1ccc(CCNC(=O)c2nnc(CS(=O)(=O)c3ccccc3)o2)cc1OC`, the inhibition is 1.25%.

Take `O=S(=O)(c1ccc(Cl)cc1)N1CCCN(c2ccc(C(F)(F)F)cn2)CC1`: the inhibition is -1.87%.

In the case of `COc1ccc(CCN(C)C(=O)C23CC4CC(CC(Cl)(C4)C2)C3)cc1OC`, the inhibition is -1.39%.

As to `CN(CCO)S(=O)(=O)c1ccc2c(c1)C(=O)c1cc(S(=O)(=O)N(C)CCO)ccc1-2`, the inhibition was -0.349%.

Regarding `C=CCOC(=O)N1CCC2CC1c1cc(-c3ccc(OC)cc3)ccc12` (stereo unspecified), the inhibition is -0.353%.

With `CC1C(=O)NC(=O)C1c1ccccc1` (stereo unspecified), the inhibition is -1.12%.

With `CC(CN1CCCCC1)c1ccccc1` (stereo unspecified), the inhibition was -0.367%.

In the case of `O=C(NNS(=O)(=O)c1ccc(F)cc1)c1cnccn1`, the inhibition was -2.25%.

`COC(C(=O)Nc1ccc(S(=O)(=O)Nc2ccc(C)c(C)c2)cc1)c1ccccc1` (stereo unspecified): the inhibition was -3.38%.

Turning to `CCOc1cc(C(=O)N(Cc2ccccc2)c2ccc(C)cc2)ccc1OCC(=O)N1CCOCC1`, the inhibition was -0.206%.

Consider `CCCCN(C)c1ccc([N+](=O)[O-])cc1`, for which the inhibition is -3.03%.

On to `Cc1nc(CN(C)C(=O)CC2C(=O)NCCN2Cc2ccc(F)cc2)cs1` (stereo unspecified), for which the inhibition was -1.72%.

As for `COC(=O)[C@H]1Cc2cnoc2C[C@]1(C)C(=O)O`, the inhibition is -1.94%.

`C=C(C)CNC(=O)c1ccc(OC2CCN(C(=O)COC)CC2)cc1`: the inhibition is -0.166%.

Consider `O=C(C1CCCO1)N1CCN(S(=O)(=O)c2ccc(Br)cc2)CC1` (stereo unspecified), for which the inhibition was -0.919%.

On to `COC(=O)c1cc(NC2c3ccccc3C(=O)N2c2ccc(Cl)cn2)cc(C(=O)OC)c1` (stereo unspecified), for which the inhibition is 1.56%.

As for `CCCCCCCCCCOC(=O)C[N+](C)(C)CC1CCCCC1O` (stereo unspecified), the inhibition was -1.83%.

Consider `CCCCCC(=O)Nc1ccc(-c2cn3cccnc3n2)cc1`, for which the inhibition was 177% (active).

For the compound `CC(C)(C)NC(=O)CN(C(=O)c1csnn1)c1ccccc1-c1ccccc1`, the inhibition was -2.13%.

For `Cc1onc(-c2c(F)cccc2Cl)c1C(=O)OCC(=O)N1C(C)CCCC1C` (stereo unspecified), the inhibition was -0.828%.

For the compound `Cc1c(C(=O)N2CCCC2)c(S(=O)(=O)NCC(C)c2ccccc2)c(C)n1C` (stereo unspecified), the inhibition is -2.4%.

On to `O=C(Nc1ccc(F)c([N+](=O)[O-])c1)C1CCCO1` (stereo unspecified), for which the inhibition is 0.3%.

Regarding `COc1ccc(-c2cc(C(=O)N(C)CC(=O)Nc3ccccc3Cl)c3ccccc3n2)cc1OC`, the inhibition was -0.623%.

Turning to `COc1ccccc1C1C(C(N)=O)=C(C)Nc2nc(CCCO)nn21` (stereo unspecified), the inhibition was -0.498%.

Consider `Cc1ccccc1/[N+]([O-])=C/c1ccncc1`, for which the inhibition was -1.06%.

On to `O=C(Nc1ccc2c(c1)nc1n2CCCCC1)c1cc(S(=O)(=O)N2CCOCC2)ccc1Cl`, for which the inhibition is -2.81%.

As for `CCCCC(CC)CNCc1cccn1CCN1CCOCC1` (stereo unspecified), the inhibition was 0.235%.

Take `CCCCc1nnc(NC(=O)CSc2nc(C)cc(=O)[nH]2)s1`: the inhibition was -0.42%.

With `COC(=O)c1sc(N2CCN(Cc3ccccc3)CC2)nc1N`, the inhibition is -1.78%.

Take `CCOc1ncccc1C(=O)N(CC)CC(=O)Nc1ccc(NC(C)=O)cc1`: the inhibition is -1.13%.

Consider `COc1ccc(/C=N/N=C/c2c[nH]c(=O)c(C#N)c2Nc2ccccc2)cc1`, for which the inhibition was -5.96%.

Take `Cc1nc(C)c2c(c1C(F)(F)F)-c1ccccc1C2(F)F`: the inhibition was -1.33%.

Regarding `CN(C)S(=O)(=O)c1ccc(N2CCCC2)c(C(=O)Nc2ccc(Br)cc2F)c1`, the inhibition is 0.123%.

Regarding `CCCCCc1nnc(NC(=O)c2ccc(=O)n(C)n2)s1`, the inhibition is 176% (active).

Consider `COc1ccc(-n2nc(C(=O)NCC(=O)N3CCC(C(N)=O)CC3)c3ccccc3c2=O)cc1OC`, for which the inhibition is 0.6%.

`COc1ccccc1-n1ccnc(SCC(=O)NC2CCCCC2)c1=O`: the inhibition was -0.307%.

As to `C[C@@H]1C(c2ccc(F)cc2)=NN(c2ccc(Br)cc2)[C@H]1C(=O)N1CCOC1=O`, the inhibition is -0.314%.

Turning to `Cc1cc(C)c(C#N)c(Nc2cccc(Br)c2)n1`, the inhibition is -0.811%.

Consider `CCOc1ccc2sc(NS(=O)(=O)c3ccc(N)cc3)nc2c1`, for which the inhibition was -2.52%.

Turning to `COC(=O)c1sc(C(F)(F)F)c(-c2ccccc2)c1S(=O)(=O)N(C)C`, the inhibition was -1.85%.

As for `CSCCNC(=O)c1ccc2nc(Cc3ccccc3F)oc2c1`, the inhibition was 0.068%.

The values above are taken from PubChem BioAssay AID504414 (Broad Institute, 2011).
